Laboratory results reported in ChEMBL document CHEMBL1671867, “Novel polymyxin derivatives carrying only three positive charges are effective antibacterial agents” (Antimicrob Agents Chemother, 2008).
Values after ≈ are worked out from the molar mass of the structure shown.

Tests used:
Format in all cases: functional
Escherichia coli [1] = assay: Antibacterial activity against Escherichia coli ATCC […] by Etest method in presence of 1 ug/ml NAB7061
Klebsiella pneumoniae [2] = assay: Antibacterial activity against Klebsiella pneumoniae ATCC 13883 by Etest method in presence of NAB7061
Method in brief: (§1)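 MICs of the antibiotic taken from E-strips on Mueller-Hinton agar, run both with and without peptide. […] Inoculum was prepared per the strip manufacturer, matching CLSI M2-A9.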

Enterobacter cloacae [3] = assay: Antibacterial activity against Enterobacter cloacae ATCC 23355 by Etest method
Method in brief: (§2)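 E-strip MIC on Mueller-Hinton agar without added peptide; inoculum per manufacturer, matching CLSI M2-A9.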

Escherichia coli [4] = assay: Antibacterial activity against Escherichia coli IH3080 by Etest method in presence of 2 ug/ml NAB7062
Escherichia coli [5] = assay: Antibacterial activity against Escherichia coli IH3080 by Etest method in presence of 4 ug/ml NAB7064
Klebsiella pneumoniae [6] = assay: Antibacterial activity against Klebsiella pneumoniae ATCC 13883 by Etest method; method in brief: as §1
Enterobacter cloacae [7] = assay: Ratio of the MIC for Enterobacter cloacae ATCC 23355 in the absence of NAB7061 to MIC for Enterobacter cloacae ATCC 23355 […] in the presence of 4 ug/ml of NAB7061
Escherichia coli [8] = assay: Antibacterial activity against Escherichia coli IH3080 by Etest method in presence of NAB7061
Enterobacter cloacae [9] = assay: Antibacterial activity against Enterobacter cloacae ATCC 23355 […] by Etest method in presence of 2 ug/ml NAB7062
Escherichia coli [10] = assay: Antibacterial activity against Escherichia coli ATCC […] by Etest method in presence of 2 ug/ml NAB7062
Escherichia coli [11] = assay: Ratio of the MIC for Escherichia coli IH3080 in the absence of NAB7061 to MIC for Escherichia coli IH3080 in the presence of 4 ug/ml of NAB7061
Klebsiella pneumoniae [12] = assay: Antibacterial activity against Klebsiella pneumoniae ATCC 13883 by Etest method in presence of 4 ug/ml NAB7061; method in brief: as §1
Enterobacter cloacae [13] = assay: Antibacterial activity against Enterobacter cloacae ATCC 23355 […] by Etest method in presence of 4 ug/ml NAB7064
Klebsiella pneumoniae [14] = assay: Ratio of the MIC for Klebsiella pneumoniae ATCC 13883 in the absence of NAB7061 to MIC for Klebsiella pneumoniae ATCC 13883 in the presence of 4 ug/ml of NAB7061
Escherichia coli [15] = assay: Ratio of the MIC for Escherichia coli ATCC 25992 in the absence of NAB7061 to MIC for Escherichia coli ATCC 25992 in the presence of 4 ug/ml of NAB7061
Klebsiella pneumoniae [16] = assay: Antibacterial activity against Klebsiella pneumoniae ATCC 13883 by Etest method in presence of 1 ug/ml NAB7061; method in brief: as §1
Escherichia coli [17] = assay: Antibacterial activity against Escherichia coli IH3080 by Etest method; method in brief: as §2
Enterobacter cloacae [18] = assay: Antibacterial activity against Enterobacter cloacae ATCC 23355 […] by Etest method in presence of NAB7061
Escherichia coli [19] = assay: Antibacterial activity against Escherichia coli ATCC […] by Etest method in presence of NAB7061
Klebsiella pneumoniae [20] = assay: Antibacterial activity against Klebsiella pneumoniae ATCC 13883 by Etest method in presence of 2 ug/ml NAB7061; method in brief: as §1
Escherichia coli [21] = assay: Antibacterial activity against Escherichia coli IH3080 by Etest method in presence of 1 ug/ml NAB7061
Escherichia coli [22] = assay: Antibacterial activity against Escherichia coli ATCC 25992 by Etest method; method in brief: as §2
Escherichia coli [23] = assay: Antibacterial activity against Escherichia coli ATCC […] by Etest method in presence of 4 ug/ml NAB7064
Enterobacter cloacae [24] = assay: Antibacterial activity against Enterobacter cloacae ATCC 23355 […] by Etest method in presence of 1 ug/ml NAB7061
Acinetobacter baumannii [25] = assay: (§3) Antibacterial activity against Acinetobacter baumannii F264 by Etest method in presence of […] NAB739
Pseudomonas aeruginosa [26] = assay: Antibacterial activity against Pseudomonas aeruginosa ATCC 27853by Etest method in presence of 1 ug/ml NAB739; method in brief: as §1
Pseudomonas aeruginosa [27] = assay: Antibacterial activity against Pseudomonas aeruginosa ATCC 27853by Etest method in presence of 0.5 ug/ml NAB739; method in brief: as §1
Acinetobacter baumannii [28] = assay: Antibacterial activity against Acinetobacter baumannii ATCC 19606 by Etest method in presence of 1 ug/ml NAB739
Acinetobacter baumannii [29] = assay: Antibacterial activity against Acinetobacter baumannii F264 by Etest method in presence of 1 ug/ml NAB739
Acinetobacter baumannii [30] = assay: Antibacterial activity against Acinetobacter baumannii F264 by Etest method in presence of 0.5 ug/ml NAB739
Pseudomonas aeruginosa [31] = assay: (§4) Antibacterial activity against Pseudomonas aeruginosa ATCC 27853by Etest method in presence of […] NAB739
Pseudomonas aeruginosa [32] = assay: Antibacterial activity against Pseudomonas aeruginosa ATCC 27853by Etest method in presence of 2 ug/ml NAB739
Acinetobacter baumannii [33] = assay: Antibacterial activity against Acinetobacter baumannii F264 by Etest method in presence of NAB739
Acinetobacter baumannii [34] = assay: Antibacterial activity against Acinetobacter baumannii F264 by Etest method; method in brief: as §2
Pseudomonas aeruginosa [35] = assay: Antibacterial activity against Pseudomonas aeruginosa ATCC 27853by Etest method; method in brief: as §1
Pseudomonas aeruginosa [36] = assay: as §4; remark: listed apart in the source
Acinetobacter baumannii [37] = assay: (§5) Antibacterial activity against Acinetobacter baumannii ATCC 19606 by Etest method in presence of […] NAB739
Acinetobacter baumannii [38] = assay: as §3; remark: listed apart in the source
Acinetobacter baumannii [39] = assay: Antibacterial activity against Acinetobacter baumannii ATCC 19606 by Etest method in presence of 0.5 ug/ml NAB739
Acinetobacter baumannii [40] = assay: as §5; remark: listed apart in the source
Acinetobacter baumannii [41] = assay: Antibacterial activity against Acinetobacter baumannii ATCC 19606 by Etest method
Acinetobacter baumannii [42] = assay: Antibacterial activity against Acinetobacter baumannii ATCC 19606 by Etest method in presence of NAB739

Structure (SMILES): CC[C@H]1OC(=O)[C@H](C)[C@@H](O[C@H]2C[C@@](C)(OC)[C@@H](O)[C@H](C)O2)[C@H](C)[C@@H](O[C@@H]2O[C@H](C)C[C@H](N(C)C)[C@H]2O)[C@](C)(O)C[C@@H](C)CN(C)[C@H](C)[C@@H](O)[C@]1(C)O [AZITHROMYCIN]
- MIC (Escherichia coli [1]): 0.5 µg/mL
- MIC (Klebsiella pneumoniae [2]): ≤ 0.126 µg/mL
- MIC (Enterobacter cloacae [3]): 6 µg/mL (≈ 8.01 µM)
- MIC (Escherichia coli [4]): 0.19 µg/mL
- MIC (Escherichia coli [5]): 0.064 µg/mL
- MIC (Klebsiella pneumoniae [6]): 2 µg/mL (≈ 2.67 µM)
- Ratio (Enterobacter cloacae [7]): 32
- MIC (Escherichia coli [8]): 0.173 µg/mL
- MIC (Enterobacter cloacae [9]): 1.5 µg/mL
- MIC (Escherichia coli [10]): 0.19 µg/mL
- Ratio (Escherichia coli [11]): 31
- MIC (Klebsiella pneumoniae [12]): 0.047 µg/mL
- MIC (Enterobacter cloacae [13]): 0.19 µg/mL
- Ratio (Klebsiella pneumoniae [14]): 31
- Ratio (Escherichia coli [15]): 24
- MIC (Klebsiella pneumoniae [16]): 0.19 µg/mL
- MIC (Escherichia coli [17]): 2 µg/mL (≈ 2.67 µM)
- MIC (Enterobacter cloacae [18]): 0.438 µg/mL
- fractional inhibitory concentration index (FICI) (Escherichia coli [19]): 0.157
- MIC (Klebsiella pneumoniae [20]): 0.19 µg/mL
- MIC (Escherichia coli [21]): 0.75 µg/mL
- MIC (Escherichia coli [22]): 3 µg/mL (≈ 4.01 µM)
- MIC (Escherichia coli [23]): 0.094 µg/mL
- MIC (Enterobacter cloacae [24]): 4 µg/mL

Structure (SMILES): CC[C@H]1OC(=O)[C@H](C)[C@@H](O[C@H]2C[C@@](C)(OC)[C@@H](O)[C@H](C)O2)[C@H](C)[C@@H](O[C@@H]2O[C@H](C)C[C@H](N(C)C)[C@H]2O)[C@](C)(O)C[C@@H](C)C(=O)[C@H](C)[C@@H](O)[C@]1(C)O [ERYTHROMYCIN]
- MIC (Escherichia coli [1]): 6 µg/mL
- MIC (Klebsiella pneumoniae [2]): ≤ 0.143 µg/mL
- MIC (Enterobacter cloacae [3]): 64 µg/mL (≈ 87.2 µM)
- MIC (Escherichia coli [4]): 2 µg/mL
- MIC (Escherichia coli [5]): 0.38 µg/mL
- MIC (Klebsiella pneumoniae [6]): 24 µg/mL (≈ 32.7 µM)
- Ratio (Enterobacter cloacae [7]): 21
- MIC (Escherichia coli [8]): 0.25 µg/mL
- MIC (Enterobacter cloacae [9]): 8 µg/mL
- MIC (Escherichia coli [10]): 2 µg/mL
- Ratio (Escherichia coli [11]): 32
- MIC (Klebsiella pneumoniae [12]): 0.5 µg/mL
- MIC (Enterobacter cloacae [13]): 1.5 µg/mL
- Ratio (Klebsiella pneumoniae [14]): 24
- Ratio (Escherichia coli [15]): 32
- MIC (Klebsiella pneumoniae [16]): 4 µg/mL
- MIC (Escherichia coli [17]): 16 µg/mL (≈ 21.8 µM)
- MIC (Enterobacter cloacae [18]): 0.375 µg/mL
- fractional inhibitory concentration index (FICI) (Escherichia coli [19]): 0.188
- MIC (Klebsiella pneumoniae [20]): 2 µg/mL
- MIC (Escherichia coli [21]): 4 µg/mL
- MIC (Escherichia coli [22]): 32 µg/mL (≈ 43.6 µM)
- MIC (Escherichia coli [23]): 0.75 µg/mL
- MIC (Enterobacter cloacae [24]): 48 µg/mL

Structure (SMILES): CC(=O)O[C@H]1C[C@@]2(C)[C@@H](C[C@@H](O)[C@H]3[C@@]4(C)CC[C@@H](O)[C@@H](C)[C@@H]4CC[C@@]32C)/C1=C(\CCC=C(C)C)C(=O)O [FUSIDIC ACID]
- MIC (Acinetobacter baumannii [25]): 32 µg/mL
- MIC (Pseudomonas aeruginosa [26]): > 256 µg/mL
- MIC (Pseudomonas aeruginosa [27]): > 256 µg/mL
- MIC (Acinetobacter baumannii [28]): 1 µg/mL
- MIC (Acinetobacter baumannii [29]): 1 µg/mL
- MIC (Acinetobacter baumannii [30]): 3 µg/mL
- MIC (Pseudomonas aeruginosa [31]): > 256 µg/mL
- MIC (Pseudomonas aeruginosa [32]): 192 µg/mL
- fractional inhibitory concentration index (FICI) (Acinetobacter baumannii [33]): <=0.172
- MIC (Acinetobacter baumannii [34]): > 256 µg/mL
- MIC (Pseudomonas aeruginosa [35]): > 256 µg/mL
- MIC (Pseudomonas aeruginosa [36]): > 256 µg/mL
- MIC (Acinetobacter baumannii [37]): 32 µg/mL
- MIC (Acinetobacter baumannii [38]): 12 µg/mL
- MIC (Acinetobacter baumannii [39]): 4 µg/mL
- MIC (Acinetobacter baumannii [40]): 12 µg/mL
- MIC (Acinetobacter baumannii [41]): > 256 µg/mL
- fractional inhibitory concentration index (FICI) (Acinetobacter baumannii [42]): <=0.172
